Ecoli rRNA inh: inhibitors of bacterial rRNA selective over humanized ribosomes; E. coli WT GFP vs humanized-ribosome RFP mutants, fluorescence, 24 h; hits give low values; DMSO median 0, no signal -100; GFP signal change (wild-type ribosome), % (concentration not given with the values); 350,000 compounds, 1.6% hits; AID 720706;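 active = significant combined selectivity score with lowered wild-type GFP, culture density cut under 30%, mutant RFP and density less affected; inactive = any of these conditions unmet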
SR-BI uptake up: activators of SR-BI mediated HDL lipid uptake. CHO ldlA[mSR-BI] cells, DiI-HDL uptake fluorescence, 3 h; 100 = double the neutral-control signal. activation, % at 12.5 µM. 320,000 compounds, 0.096% hits;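 active = mean replicate activation of at least 60% and every replicate at or above 60%; inconclusive = mean or all-replicate condition met, but not both; inactive = mean below 60% and not all replicates reaching 60%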;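 also: 0% = median plate neutral-control signal and 100% = twice that signal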
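Material – SR-BI-overexpressing, LDLR-lacking CHO cells · Medium – BSA-supplemented, HEPES-buffered Ham's F12, pH 7.4 · Doses – single concentration · Times – compound with DiI-HDL co-incubation, 3 h at 37 °C · Measured by – bottom-read fluorescence, 550/595 nm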
PvdQ acylase: P. aeruginosa PvdQ acylase inhibition. purified PvdQ acylase, fluorescence plate reader. inhibition, % at 10 µM. 340,000 compounds, 0.063% hits. AID 488965; in the data active = inhibition above about 30%, passing the limit was not always enough; inconclusive = no clear call, values can overlap the other calls;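 also: 0% = vehicle neutral wells and 100% = reference inhibitor wells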
dFosB activator: enhances mouse delta FosB homodimer DNA binding; P13346; purified delta FosB, TAMRA-CDK5 oligo fluorescence polarization; percent of positive-control signal above neutral wells; activation, % at 25 µM; 340,000 compounds, 0.99% hits;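 active = mean activation above about 17%, with every replicate also reaching it, limit read from the data, passing the limit was not always enough; inconclusive = only one of the two conditions met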
Target sequence (P13346 whole entry, looked up): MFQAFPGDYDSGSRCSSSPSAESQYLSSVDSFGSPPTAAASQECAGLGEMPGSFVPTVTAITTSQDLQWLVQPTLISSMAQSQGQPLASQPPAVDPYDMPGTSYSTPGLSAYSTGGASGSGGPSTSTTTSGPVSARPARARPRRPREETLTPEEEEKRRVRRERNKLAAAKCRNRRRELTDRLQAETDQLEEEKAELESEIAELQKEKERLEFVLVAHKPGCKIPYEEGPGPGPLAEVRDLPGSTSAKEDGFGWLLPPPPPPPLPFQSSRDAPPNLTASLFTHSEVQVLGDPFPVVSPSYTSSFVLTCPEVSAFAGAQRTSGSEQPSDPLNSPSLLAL
SR-BI DiI inh: inhibitors of mouse SR-BI mediated HDL lipid uptake | Q61009 | inhibition, % at 12.5 µM | ldlA[mSR-BI] CHO cells, DiI-HDL uptake fluorescence, 3 h | 320,000 compounds, 0.96% hits | AID 488896;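 active = mean replicate inhibition of at least 70% and a set share of replicates each scoring 70 or more; inconclusive = meets just one of the two criteria; inactive = fails both criteria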;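 also: 0% = median of neutral control wells and 100% = median of positive control wells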
Xi reactivation: X-chromosome reactivation activator; XiGFP mouse fibroblasts, % GFP-positive cells imaging, 3 d; cells co-treated with 5-aza-dC sensitizer; scaled so ellipticine positive control = 100%; activation, % at 7.58 µM; 360,000 compounds, 0.055% hits;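 active = mean normalized replicate activation at least 10% and every replicate at or above 10%; inconclusive = only one of the two criteria met; inactive = mean below 10% and not all replicates reach 10%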;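 also: 0% = median of on-plate neutral control wells and 100% = ellipticine 6 µM median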
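System: XiGFP fibroblasts, SV40-immortalized. Medium: DMEM plus 5-aza-dC sensitizer. Doses: single point. Timing: 3 d treatment, 15 min room-temperature fixation. Control set: ellipticine 6 µM.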
* hit, by the source's call; ? = inconclusive; nt = no result shown. Only some compounds are listed: those with a hit (about 2.6% of all), similar ones and a draw of the others.

SMILES | Ecoli rRNA inh | SR-BI uptake up | PvdQ acylase | dFosB activator | SR-BI DiI inh | Xi reactivation
COc1ccc(C(=O)NNC(=O)c2ccc3ccccc3c2O)cc1 | -23.8* | -75.5 | -5.0 | 10.5 | 75.5* | 0.1
Cc1c(Cl)cccc1N1C(=O)CC(N(O)c2ccccc2)C1=O (configuration not stated) | nt | 217.9* | -14.6 | -1.5 | -217.9 | nt
O=S(=O)(c1ccc(Cl)cc1)c1snnc1-c1ccccc1 | nt | 0.3 | 21.6 | 5.3 | -0.3 | nt
O=C(O)c1cnn(-c2ccccc2)c1C(F)(F)F | 7.1 | -27.7 | -10.8 | -8.0 | 27.7 | 0.0
COC(=O)c1sc(N2C(=O)C(=O)/C(=C(/O)c3ccccc3)C2c2ccco2)nc1C (configuration not stated) | -34.2* | 21.7 | -11.4 | -6.7 | -21.7 | 0.2
CCOC(=O)c1sc2ncc([N+](=O)[O-])cc2c1N | -36.2* | -16.7 | 16.8 | 0.6 | 16.7 | 0.3
CCOC(=O)c1sc(Nc2ccccc2)nc1C | nt | -22.0 | -12.0 | -7.9 | 22.0 | nt
O=C(O)CC(CC(=O)Nc1ccc(N2CCOCC2)cc1)c1ccccc1 (configuration not stated) | 4.4 | 16.3 | 2.1 | -3.8 | -16.3 | 0.3
O=C(N/N=C/c1cc(Br)c(Br)o1)c1ccc2c(c1)OCCO2 | 2.8 | -34.1 | -4.0 | -15.0 | 34.1 | 0.0
COc1ccc(Nc2nnc(-c3ccccc3)c3ccccc23)cc1C(=O)N1CCCCC1 | -31.7 | -48.1 | -0.6 | -10.3 | 48.1 | 0.0
CCOc1ccccc1N1CC(C(=O)NCCC2=CCCCC2)CC1=O (configuration not stated) | -2.5 | -62.8 | -20.1 | -2.0 | 62.8 | -0.1
COc1ccc(/C=N/Nc2nnc(-c3ncc[nH]3)c3ccccc23)cc1 | nt | -3.2 | -11.6 | -11.4 | 3.2 | nt
OCCNCCSc1nc(C2CCCCC2)n(-c2ccccc2Cl)n1 | 2.8 | nt | -13.8 | -6.9 | nt | -0.2
CCOC(=O)c1c(C)[nH]c(C)c1C(=O)COC(=O)C1CCCN1S(=O)(=O)c1ccccc1F (configuration not stated) | nt | -1.0 | -1.9 | -9.8 | 1.0 | nt
N=c1c2c(n(Cc3ccc(F)cc3)c3c1CCC3)CCC2 | -29.3* | -0.2 | 2.7 | -2.5 | 0.2 | nt
O=C(NCc1cccc(Cl)c1)c1cccnc1 | 7.1 | -4.3 | 7.5 | -2.2 | 4.3 | nt
CC1=CC(=C(C#N)c2nc3ccccc3s2)C=C(C)N1CC1CCCO1 (configuration not stated) | -9.4 | -88.2 | 4.0 | -9.9 | 88.2* | 0.3
CN(CC(=O)NCc1ccncc1)S(=O)(=O)c1ccc(F)cc1 | 7.9 | 30.9 | -4.4 | 1.4 | -30.9 | nt
O=C(NNC(=O)C1CCN(S(=O)(=O)c2ccccc2C(F)(F)F)CC1)c1ccccc1O | -9.6 | -100.1 | -14.6 | -1.9 | 100.1* | 0.4
NNC(=O)c1cc2c(N3CCC(Cc4ccccc4)CC3)ncnc2s1 | 3.9 | -79.9 | -0.7 | -8.3 | 79.9* | 0.2
Cc1ccc2[nH]c(C)c(CCNC(=O)c3c(N)no[n+]3[O-])c2c1 | -35.4* | 6.2 | -7.7 | 0.8 | -6.2 | 0.2
CCC(=O)N1CCN(c2ccccc2NC(=O)c2ccc(-c3cccc([N+](=O)[O-])c3)o2)CC1 | 13.8 | -75.7 | -8.9 | -7.4 | 75.7* | 0.0
COc1ccc(N2CCN(C(=O)CNC(=O)c3ccccc3Cl)CC2)cc1 | 1.1 | -11.2 | -11.5 | 0.0 | 11.2 | 0.1
CCN(CC)c1ccc(/C=N/NC(=O)c2cccc(S(=O)(=O)Nc3ccccc3OC)c2)c(O)c1 | 3.3 | -132.0 | -10.3 | -19.3 | 132.0* | 0.0
O=C(N/N=C/c1ccccn1)c1cccs1 | -24.2* | 1.6 | 6.3 | -10.9 | -1.6 | -0.1
SMILES | Ecoli rRNA inh | SR-BI uptake up | PvdQ acylase | dFosB activator | SR-BI DiI inh | Xi reactivation
C(C#CCCCCCCCCC[n+]1ccccc1)#CCCCCCCCCC[n+]1ccccc1 | nt | 16.2 | -13.8 | 48.6* | -16.2 | nt
COc1ccc(C2c3[nH]c4ccccc4c3CCN2Cc2cccn2-c2ncccn2)cc1C (configuration not stated) | -16.1 | -9.8 | -11.9 | 32.2* | 9.8 | 0.0
COc1ccc(/C=N/NC(=O)C(C)n2cnc3ccccc3c2=O)cc1OC (configuration not stated) | -0.8 | 9.4 | -10.1 | -4.2 | -9.4 | 0.0
O=C(NNC(=O)c1cnccn1)c1ccc(Cl)cc1 | -39.1* | 21.5 | -1.5 | 1.1 | -21.5 | 0.3
O=C(Nc1ccc2c(c1)[C@H]1C[C@@H](CC(=O)N3CCCCC3)O[C@@H](CO)[C@H]1O2)Nc1ccccc1F | -6.8 | nt | nt | nt | nt | 0.0
COc1ccc(OC)c(-c2nnc3n2N=C(c2ccc(OC)c(OC4CCOC4)c2)CS3)c1 (configuration not stated) | -27.6* | -8.0 | -5.3 | 3.5 | 8.0 | 0.2
CCc1nnc(SCC(=O)Nc2ccc(N3CCOCC3)cc2)o1 | nt | -1.7 | -3.0 | 3.2 | 1.7 | nt
CCn1c2ccccc2c2cc(C#N)c(N)nc21 | -16.4 | nt | nt | nt | nt | 0.0
CC(=O)NC(c1cccc([N+](=O)[O-])c1)c1ccc2cccnc2c1O (configuration not stated) | 8.3 | 9.5 | -9.9 | -10.8 | -9.5 | 0.8
Cc1ccc(NC(=O)CCC(=O)N/N=C/c2ccc(O)cc2O)cc1 | -12.2* | -11.5 | -17.2 | -0.2 | 11.5 | 0.1
Cc1cccc2cc3c(N)c(C(=O)Nc4ccc(N5CCOCC5)cc4)sc3nc12 | nt | -6.9 | -0.9 | -10.5 | 6.9 | nt
C/C=C/c1ccc([C@H]2[C@@H](CO)N(C(=O)c3cccnc3)[C@H]2C#N)cc1 | -1.5 | nt | nt | nt | nt | 0.3
COc1cccc2sc(N(CCCN(C)C)C(=O)c3sc4ccccc4c3Cl)nc12 | -43.3* | 20.0 | -4.1 | 4.8 | -20.0 | 0.0
O=C1Nc2ccc(F)cc2C12Nc1ccccc1-c1nnc(SCc3ccccc3)nc1O2 (configuration not stated) | -17.1* | nt | -0.8 | -13.0 | nt | nt
COc1ccc(-c2sc(NC(=O)c3ccc(C)cc3)nc2-c2ccc([N+](=O)[O-])cc2)cc1 | nt | -90.5 | -13.6 | 3.8 | 90.5* | nt
COc1ccccc1C1NC(=O)NC(C)=C1C(=O)OCc1ccccc1 (configuration not stated) | -23.3* | -14.5 | -3.3 | 8.3 | 14.5 | -0.1
O=C(N/N=C/c1cc2c(cc1Cl)OCO2)c1cc(-c2ccccc2)n[nH]1 | -23.9* | -67.3 | 1.9 | 7.1 | 67.3 | 0.2
CCCn1c(SCC(=O)N(C)C2CCCCC2)n[nH]c1=O | 19.2 | nt | nt | nt | nt | -0.1
O=[N+]([O-])c1cc2c(c(CSc3nnc4ccccn34)c1)OCOC2 | nt | -14.7 | -8.2 | -3.9 | 14.7 | nt
Cc1cc(N/N=C/c2ccc3c(c2)OCO3)nc2ccccc12 | -46.0 | -9.5 | 9.4 | 60.7* | 9.5 | -0.1
O=C(CCN1C(=O)/C(=C\c2ccccc2)SC1=S)NNC(=O)c1ccccc1O | 6.6 | -99.4 | -6.8 | 20.3* | 99.5* | 0.9
COc1ccc(CCNC(=O)c2ccc(CNS(=O)(=O)c3cc(C)ccc3C)cc2)cc1OC | nt | -78.9 | -10.6 | -5.9 | 78.9* | nt
